Here are results for three compounds from article PMC7357868 (ACS chemical biology, 2019).

One data set deals with recombinant hpol κ. The following applies: cited from earlier work.
Data set [1] deals with hpol κ-proficient HAP-1 cells. As to the kind of experiment: Clonogenic survival assay. The following applies: 250 μM TMZ alone, 1 h, 10 days culture. The format is cell-based, human.
The subject of data set [2] is hpol κ-deficient HAP-1 cells. Description: Clonogenic survival assay. The format is cell-based, human. The following applies: 250 μM TMZ alone.
In data set [3] the test system is hpol κ-proficient HAP-1 cells. As to the kind of experiment: Alkaline comet assay. The format is cell-based, human. Particulars: 100 μM TMZ alone, 1 h. The method, boiled down: (§1)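 100 000 HAP-1 cells per well, test compound 0.5 μM alone or with alkylating agent (100 μM), 1 h; DMSO control. Cells embedded in low-melting agarose (200–300 per well), lysed 1 h, alkaline unwinding (200 mM NaOH, 1 mM EDTA) 20 min RT, electrophoresis 21 V, 30 min, 4 °C, SYBR Gold stain. Read-out is % DNA in tail per cell; ≥20 cells per replicate, three biological replicates, mean ±SD.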

The test system of data set [4] is hpol κ-deficient HAP-1 cells. Description: Alkaline comet assay. The data set is classed as cell-based, human. The following applies: 100 μM TMZ alone, 1 h. The method, boiled down: as §1

On to `CC(C)c1ccc2c(c1)c(SC(C)(C)C)c(CC(C)(C)C(=O)O)n2Cc1ccc(Cl)cc1` [MK-886], for which the IC50 result in the data set on recombinant hpol κ is “tens of micromolar”.
Turning to `Cn1nnc2c(C(N)=O)ncn2c1=O` [TMZ, temozolomide, reference compound], the “colonies formed relative to untreated cells” value is reported as ~ 75% in data set [1] and “less than 50%” in data set [2]. Besides, in data set [3], the “DNA damage (% DNA in tail) over untreated cells” value was “approximately sevenfold”. Moreover, the “DNA damage (% DNA in tail) over control” value in data set [4] is given as “significantly greater amount of DNA damage over control”.
As for `CCOc1nc2cccc(C(=O)OC(C)OC(=O)OC3CCCCC3)c2n1Cc1ccc(-c2ccccc2-c2nn[nH]n2)cc1` (stereo not drawn) [candesartan, candesartan cilexetil], the IC50 result with recombinant hpol κ is listed as “tens of micromolar”.
